Converted amounts (≈) assume the structure as drawn.
Key:
[1] = target: Cytochrome P450 3A4 (Homo sapiens, UniProt P08684); test: Inhibition of human CYP3A4 assessed as terfenadine hydroxylation after 20 mins by LC/MS/MS analysis; format: ADME
In short: (§1)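 Human liver microsomes (0.2 mg protein/mL) with 1 mM NADPH in 50 mM HEPES pH 7.4, 10 mM MgCl2, 0.1 mM EDTA. After centrifugation, supernatant metabolite measured by LC/MS/MS. Standard curve from authentic metabolite cocktail added to unincubated reaction mix.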

[2] = target: T1, Cytochrome P450 1A2 (Homo sapiens, UniProt P05177); test: Inhibition of human CYP1A2 assessed as ethoxyresorufin O-deethylation after 20 mins by fluorescence plate reader analysis; format: ADME
T1 sequence (P05177 whole entry): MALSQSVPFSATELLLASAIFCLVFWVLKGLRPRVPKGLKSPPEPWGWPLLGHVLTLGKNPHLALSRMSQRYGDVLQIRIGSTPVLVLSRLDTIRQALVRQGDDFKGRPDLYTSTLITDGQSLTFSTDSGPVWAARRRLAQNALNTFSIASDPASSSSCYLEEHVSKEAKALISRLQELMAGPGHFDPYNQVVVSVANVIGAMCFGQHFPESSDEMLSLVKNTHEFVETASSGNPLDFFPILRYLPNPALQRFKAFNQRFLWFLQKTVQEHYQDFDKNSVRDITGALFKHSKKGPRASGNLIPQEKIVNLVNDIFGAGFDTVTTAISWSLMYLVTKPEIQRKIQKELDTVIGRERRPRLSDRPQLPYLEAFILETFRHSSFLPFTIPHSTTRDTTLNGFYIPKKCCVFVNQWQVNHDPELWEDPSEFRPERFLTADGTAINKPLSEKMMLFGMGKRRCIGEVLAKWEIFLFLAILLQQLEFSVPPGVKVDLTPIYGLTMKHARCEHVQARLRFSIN
In short: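 Human liver microsomes (0.2 mg protein/mL) with 1 mM NADPH in 50 mM HEPES pH 7.4, 10 mM MgCl2, 0.1 mM EDTA. After centrifugation, supernatant read on a fluorescence plate reader. Standard curve from authentic metabolite added to unincubated reaction mix.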

[3] = target: Cytochrome P450 2C9 (Homo sapiens, UniProt P11712); test: Inhibition of human CYP2C9 assessed as tolbutamide hydroxylation after 20 mins by LC/MS/MS analysis; format: ADME; in short: as §1
[4] = test system: Staphylococcus aureus; test: Antibacterial activity against methicillin-resistant Staphylococcus aureus SR3637 infected in JCL/ICR mouse systemic infection model assessed as mortality administered as po measured over 7 days; format: functional; settings: 168 h
In short: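 Five-week-old male JCL/ICR mice (20–25 g), five per group. Infected intraperitoneally with 0.5 or 1.0 mL bacterial suspension (about 100× LD50). Oral dosing 1 h post-infection. Mortality followed 7 days; ED50 with 95% confidence limits by logit method.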

[5] = test system: Staphylococcus aureus; test: Antibacterial activity against methicillin-resistant Staphylococcus aureus SR3637 infected in JCL/ICR mouse systemic infection model assessed as mortality administered as iv measured over 7 days; format: functional; settings: 168 h
In short: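 Five-week-old male JCL/ICR mice (20–25 g), five per group. Infected intraperitoneally with 0.5 or 1.0 mL bacterial suspension (about 100× LD50). Intravenous dosing 1 h post-infection. Mortality followed 7 days; ED50 with 95% confidence limits by logit method.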

[6] = test system: Staphylococcus aureus; test: Antibacterial activity against methicillin-resistant Staphylococcus aureus SR3637 assessed as growth inhibition by CLSI broth microdilution method; format: functional
In short: (§2)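 MIC by CLSI broth microdilution in cation-adjusted Mueller-Hinton broth. Lowest concentration inhibiting growth taken as MIC.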

[7] = test system: Streptococcus pneumoniae; test: Ratio of eperezolid MIC to compound MIC for Streptococcus pneumoniae SR26207 clinical isolate; format: functional
[8] = test system: Moraxella catarrhalis; test: Ratio of eperezolid MIC to compound MIC for Moraxella catarrhalis SR26840 clinical isolate; format: functional
[9] = test system: Enterococcus faecium; test: Ratio of eperezolid MIC to compound MIC for Enterococcus faecium SR7940 clinical isolate; format: functional
[10] = test system: Enterococcus faecalis; test: Ratio of eperezolid MIC to compound MIC for Enterococcus faecalis SR1004 clinical isolate; format: functional
[11] = test system: Staphylococcus aureus; test: Ratio of eperezolid MIC to compound MIC for Staphylococcus aureus Smith; format: functional
[12] = test system: Staphylococcus aureus; test: Ratio of eperezolid MIC to compound MIC for Staphylococcus aureus SR20549 clinical isolate; format: functional
[13] = test system: Moraxella catarrhalis; test: Ratio of linezolid MIC to compound MIC for Moraxella catarrhalis SR26840 clinical isolate; format: functional
[14] = test system: Streptococcus pneumoniae; test: Ratio of linezolid MIC to compound MIC for Streptococcus pneumoniae SR26207 clinical isolate; format: functional
[15] = test system: Haemophilus influenzae; test: Ratio of linezolid MIC to compound MIC for Haemophilus influenzae SR27914 clinical isolate; format: functional
[16] = test system: Enterococcus faecium; test: Ratio of linezolid MIC to compound MIC for Enterococcus faecium SR7940 clinical isolate; format: functional
[17] = test system: Enterococcus faecalis; test: Ratio of linezolid MIC to compound MIC for Enterococcus faecalis SR1004 clinical isolate; format: functional
[18] = test system: Staphylococcus aureus; test: Ratio of linezolid MIC to compound MIC for Staphylococcus aureus Smith; format: functional
[19] = test system: Staphylococcus aureus; test: Ratio of linezolid MIC to compound MIC for Staphylococcus aureus SR20549 clinical isolate; format: functional
[20] = test system: Haemophilus influenzae; test: Antibacterial activity against Haemophilus influenzae SR27914 clinical isolate assessed as growth inhibition by CLSI broth microdilution method; format: functional
In short: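 MIC by CLSI broth microdilution using Haemophilus test medium.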

[21] = test system: Streptococcus pneumoniae; test: Antibacterial activity against Streptococcus pneumoniae SR26207 clinical isolate assessed as growth inhibition by CLSI broth microdilution method; format: functional
In short: (§3)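 MIC by CLSI broth microdilution in cation-adjusted Mueller-Hinton broth; S. pneumoniae medium supplemented with 5% lysed horse blood.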

[22] = test system: Moraxella catarrhalis; test: Antibacterial activity against Moraxella catarrhalis SR26840 clinical isolate assessed as growth inhibition by CLSI broth microdilution method; format: functional; in short: as §3
[23] = test system: Enterococcus faecium; test: Antibacterial activity against Enterococcus faecium SR7940 clinical isolate assessed as growth inhibition by CLSI broth microdilution method; format: functional; in short: as §3
[24] = test system: Staphylococcus aureus; test: Antibacterial activity against linezolid-resistant Staphylococcus aureus NRS271 assessed as growth inhibition by CLSI broth microdilution method; format: functional; in short: as §2
[25] = test system: Staphylococcus aureus; test: Antibacterial activity against Staphylococcus aureus Smith assessed as growth inhibition by CLSI broth microdilution method; format: functional; in short: as §3
[26] = test system: Staphylococcus aureus; test: Antibacterial activity against Staphylococcus aureus SR20549 clinical isolate assessed as growth inhibition by CLSI broth microdilution method; format: functional; in short: as §3

Sequence of Cytochrome P450 3A4 (P08684 whole entry): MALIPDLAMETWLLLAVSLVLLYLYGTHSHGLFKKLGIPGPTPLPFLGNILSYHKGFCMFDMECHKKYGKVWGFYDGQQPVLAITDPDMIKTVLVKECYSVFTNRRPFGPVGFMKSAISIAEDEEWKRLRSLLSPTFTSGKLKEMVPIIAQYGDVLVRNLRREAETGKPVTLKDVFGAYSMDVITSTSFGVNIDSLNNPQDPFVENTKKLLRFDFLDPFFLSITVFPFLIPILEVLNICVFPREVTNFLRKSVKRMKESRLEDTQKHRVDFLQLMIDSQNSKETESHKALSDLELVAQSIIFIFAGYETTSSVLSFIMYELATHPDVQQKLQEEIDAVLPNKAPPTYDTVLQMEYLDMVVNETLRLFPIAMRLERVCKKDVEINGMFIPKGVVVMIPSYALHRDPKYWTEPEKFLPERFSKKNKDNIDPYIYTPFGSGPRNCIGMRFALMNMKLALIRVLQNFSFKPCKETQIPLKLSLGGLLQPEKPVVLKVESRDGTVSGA
Sequence of Cytochrome P450 2C9 (P11712 whole entry): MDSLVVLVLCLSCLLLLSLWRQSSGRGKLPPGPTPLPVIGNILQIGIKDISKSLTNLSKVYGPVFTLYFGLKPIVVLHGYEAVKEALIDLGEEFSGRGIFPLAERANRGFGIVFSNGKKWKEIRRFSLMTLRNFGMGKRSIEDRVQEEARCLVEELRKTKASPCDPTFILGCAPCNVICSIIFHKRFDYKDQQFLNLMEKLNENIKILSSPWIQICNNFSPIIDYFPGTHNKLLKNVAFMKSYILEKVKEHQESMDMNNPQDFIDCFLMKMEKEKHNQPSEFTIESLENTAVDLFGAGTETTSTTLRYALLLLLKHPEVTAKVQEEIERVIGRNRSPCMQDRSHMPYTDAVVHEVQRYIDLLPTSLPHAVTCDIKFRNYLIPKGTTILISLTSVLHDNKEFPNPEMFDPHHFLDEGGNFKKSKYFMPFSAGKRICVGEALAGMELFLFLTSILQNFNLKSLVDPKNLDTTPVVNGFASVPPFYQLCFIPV

SMILES | IC50 [1] [µM] | IC50 [2] [µM] | IC50 [3] [µM] | ED50 [4] [mg/kg] | ED50 [5] [mg/kg] | MIC [6] [µg/mL] | Ratio [7] | Ratio [8] | Ratio [9] | Ratio [10] | Ratio [11] | Ratio [12] | Ratio [13] | Ratio [14] | Ratio [15] | Ratio [16] | Ratio [17] | Ratio [18] | Ratio [19] | MIC [20] [µg/mL] | other results
COC(=S)NC[C@H]1CN(c2ccc(N3CCNN(C(=O)CO)CC3)c(F)c2)C(=O)O1 | > 20 | > 20 | > 20 | 1.05 | 0.94 | 0.25 (≈ 0.566 µM) | 4 | 4 | 4 | 4 | 4 | 4 | 4 | 4 | 4 | 4 | 4 | 4 | 4 | 4 (≈ 9.06 µM) | MIC [21]: 0.125 µg/mL (≈ 0.283 µM); MIC [22]: 2 µg/mL (≈ 4.53 µM); MIC [23]: 0.25 µg/mL (≈ 0.566 µM); MIC [24]: 2 µg/mL (≈ 4.53 µM); MIC [25]: 0.25 µg/mL (≈ 0.566 µM); MIC [26]: 0.25 µg/mL (≈ 0.566 µM)
COC(=S)NC[C@H]1CN(c2cc(F)c(N3CCNN(C(=O)CO)CC3)c(F)c2)C(=O)O1 | > 20 | > 20 | > 20 | 2.07 | 0.77 | 0.25 (≈ 0.544 µM) | 4 | 4 | 4 | 4 | 4 | 4 | 4 | 4 | 4 | 4 | 4 | 4 | 4 | 4 (≈ 8.71 µM) | MIC [21]: ≤ 0.063 µg/mL; MIC [22]: 1 µg/mL (≈ 2.18 µM); MIC [23]: 0.25 µg/mL (≈ 0.544 µM); MIC [24]: 2 µg/mL (≈ 4.35 µM); MIC [25]: 0.25 µg/mL (≈ 0.544 µM); MIC [26]: 0.25 µg/mL (≈ 0.544 µM)

Reference: ChEMBL document CHEMBL2375276, “Antibacterial oxazolidinone analogues having a N-hydroxyacetyl-substituted seven-membered [1,2,5]triazepane or [1,2,5]oxadiazepane C-ring unit” (Eur J Med Chem, 2013)
